Assay results gathered from unrelated publications.
Route: oral

With `N#Cc1ccc(Nc2nc(N)cc(Oc3c(F)cc(-c4ccc(C#N)cc4)cc3F)n2)cc1` the bioavailability was 6.51% (Sprague-Dawley rat, plasma; 5 mg/kg).
`Cl.Clc1ccc2c(c1)nc(N1CCNCC1)n2Cc1ccccc1` gave a bioavailability of 42% (rat, plasma; 5 mg/kg).
With `N#C[C@]1(CO)O[C@@H](n2cnc3c(=O)[nH]c(N)nc32)C[C@@H]1O` the bioavailability was about 70% (male Sprague-Dawley rat, plasma; 1 mg/kg).
`N#Cc1ccc(-c2ccc(C[C@@H](C#N)NC(=O)[C@@H]3CCCCN3)cc2)cc1` gave a bioavailability of 80% (Sprague-Dawley rat, plasma; 3 mg/kg).
With `COc1ccc2c(Cc3ccccc3F)c3n(c(=O)c2c1OC)CCc1cc2c(cc1-3)OCO2` the bioavailability was 15% (rat, plasma; 5 mg/kg).
With `Cn1cc(-c2cc(N3CCCS3(=O)=O)ccc2Oc2ccc(F)cc2F)c2c(F)c[nH]c2c1=O` the bioavailability was 20 to 30% (Sprague-Dawley rat, plasma; 3 mg/kg).
For `Cc1cn(-c2cc(NC(=O)c3cccc(-c4ccc5nc(NC(=O)C6CC6)sc5n4)c3)cc(C(F)(F)F)c2)cn1`, the bioavailability was 4.7% (rat, serum; 2 mg/kg).
`COCCOC(=O)C1=C(C)NC(C)=C(C(=O)OC(C)C)C1c1cccc([N+](=O)[O-])c1` (centres unmarked) gave a bioavailability of 21.9% (male Sprague-Dawley rat, plasma; 12 mg/kg).
With `Cc1cc(C(=O)O)nc(N2C[C@H]3C[C@@H](c4ccccc4C(F)(F)F)C[C@H]3C2)n1` the bioavailability was over 100% (Sprague-Dawley rat, plasma; 12.7 µmol/kg, single dose).
`Oc1c(-n2ccnn2)cnn1-c1cc(N2CCOCC2)ncn1` has a bioavailability of 34% (rat, plasma; 30 mg/kg).
The bioavailability of `COc1ccc2c(=O)oc3c(OC)cc(CC(O)CN(C)C)c4c(=O)oc1c2c34` (centres unmarked) is reported as about 37% (rat, plasma).
For `Oc1c(-n2ccnc2)cnn1-c1cc(N2CCCCC2)ncn1`, the bioavailability was 39% (rat, plasma; 30 mg/kg).
`CCOC(=O)[C@@]12C[C@@H]1[C@@H](n1ccc3c(NC)nc(C#Cc4ccc(Cl)s4)nc31)[C@H](O)[C@@H]2O` gave a bioavailability of 92.3% (male Sprague-Dawley rat, plasma; 3 mg/kg).
`C#Cc1cnc2nc(O)n(C(CC)CC)c2n1` has a bioavailability of over 90% (Sprague-Dawley rat, plasma; 1 mg/kg).
The bioavailability of `CC1(C)CCN(c2c(C#N)c(=O)[nH]c3cccnc23)CC1` is reported as 61% (male Wistar rat, plasma).
`CNC(=O)c1cccc(-c2ccc(O[C@H]3O[C@H](CO)[C@@H](O)[C@H](O)[C@@H]3O)c(C)c2)c1` has a bioavailability of 1.34% (male Sprague-Dawley rat, plasma; 10 mg/kg, single dose).
`COc1nc2[nH]c(C(F)(F)F)nc2nc1Nc1ccc(OC(F)(F)F)cc1F` has a bioavailability of 100% (Sprague-Dawley rat, serum; 5 mg/kg).
